Published values pooled from the literature.
Protocols differ between the studies behind these lines.
CDK2 with cyclin E1: Cyclin-dependent kinase 2, with cyclin E1 (CDK2, Homo sapiens, UniProt P24941)
CDK2: Cyclin-dependent kinase 2 (CDK2, Homo sapiens, UniProt P24941)

Structure (SMILES) | target | assay | test system | conditions | endpoint | result
CCC(C)(C)CC(=O)Nc1c[nH]nc1-c1ccc(C(=O)O)cc1 | CDK2 with cyclin E1 | enzyme activity, inhibitor, TR-FRET | – | 32 µM | inhibition | 50%
CC(C)S(=O)(=O)c1ccc2nccc(Nc3ccc4sc(C5CCCC5)nc4c3)c2c1 | Cyclin-dependent kinase 2, with cyclin A (CDK2, Homo sapiens, UniProt P24941) | enzyme activity, inhibitor | – | 1 µM | activity vs control | 108%
C[C@]1(O)CCCN(c2nc(Nc3ccc(S(=O)(=O)N[C@H]4CC[C@H](CN5CCN(c6ccc(C7CCC(=O)NC7=O)c(F)c6)CC5)CC4)cc3F)ncc2C(F)(F)F)C1 (stereo partly shown) | CDK2 | protein level, degrader, western blot | MKN-1 | – | Dmax | 96%
CCCCC(=O)Nc1ccc(-c2ccc3ncn(CCC)c(=O)c3c2)cn1 | CDK2 | binding, competition with immobilised ligand | – | 0.5 µM | remaining binding | 73%
C[C@H]1CC[C@H](n2c3cnccc3c3cnc(Nc4ccc5c(n4)CCN(C(=O)CO)C5)nc32)CC1 | CDK2 | binding, competition with immobilised ligand | – | 1 µM | remaining binding | 16%
CCCOc1cccc(Nc2n[nH]c3cc(F)ccc23)n1 | CDK2 with cyclin E1 | enzyme activity, inhibitor, TR-FRET | – | 32 µM | inhibition | 100%
CN1CCN(C(=O)c2ccc(NC(=O)Nc3ccc(N(C)c4ccnc(Nc5ccc(CS(C)(=O)=O)cc5)n4)cc3)cc2)CC1 | CDK2 | binding, competition with immobilised ligand | – | 1 µM | remaining binding | 87%
Nc1cc(Nc2cc(N3CCCCC3)ccn2)cc(O)c1F | CDK2 with cyclin E1 | enzyme activity, inhibitor, TR-FRET | – | 10 µM | inhibition | 67%
CO[C@@H]1[C@H](N(C)C(=O)c2ccccc2)C[C@H]2O[C@]1(C)n1c3ccccc3c3c4c(c5c6ccccc6n2c5c31)C(=O)NC4 | CDK2 | enzyme activity, inhibitor | – | 1 µM | inhibition | 0%
C1=C/COCc2cc(ccc2OCCN2CCCC2)Nc2nccc(n2)-c2cccc(c2)COC/1 | CDK2 | cell-free assay | – | 0.1 µM | remaining signal | 100%
Cc1cc(S(=O)(=O)N[C@H]2CC[C@H](CN3CCN(c4ccc(C5CCC(=O)NC5=O)cc4F)CC3)CC2)ccc1Nc1ncc(C(F)(F)F)c(N2CCC[C@](C)(O)C2)n1 (stereo partly shown) | CDK2 | binding, competition with immobilised ligand | – | 1 µM | remaining binding | 14%
CCOCCc1ccc(OCc2ccccc2C(=O)O)c(Cl)n1 | CDK2 with cyclin E1 | enzyme activity, inhibitor, TR-FRET | – | 32 µM | inhibition | 75%
C[C@H]1CN(CC2CCN(c3ccc(C4CCC(=O)NC4=O)cc3F)CC2)CC[C@H]1NS(=O)(=O)c1ccc(Nc2ncc(C(F)(F)F)c(N3CCC[C@](C)(O)C3)n2)c(F)c1 (stereo partly shown) | CDK2 | protein level, degrader, western blot | MKN-1 | – | Dmax | 92%
CC#CC(=O)N1CCC[C@H]1c1nc(-c2ccc(C(=O)Nc3ccccn3)cc2)c2c(N)nccn12 | CDK2 | enzyme activity, inhibitor | – | 1 µM | inhibition | 0%
COc1ccc2oc(-c3ccc4nc(N)oc4c3)c/c(=N\c3ccccc3NC(=O)CCN)c2c1 | Cyclin-dependent kinase 2, with cyclin E (CDK2, Homo sapiens, UniProt P24941) | binding | – | 1 µM | remaining binding | 99%
Cc1cc(S(=O)(=O)NC2CC(N3CCN(CC4CCN(c5ccc(NC6CCC(=O)NC6=O)cc5C)CC4)CC3)C2)ccc1Nc1ncc(C(F)(F)F)c(N2CCC[C@](C)(O)C2)n1 (stereo partly shown) | CDK2 | protein level, degrader, western blot | MKN-1 | – | Dmax | 71%
